# Where two headings read alike, the source gives them in different places.
# Columns and labels:
# [1] = assay type: in vivo, human; conditions: human, plasma, oral; for AUC: AUC0-τ, 0 to 12 h; for AUC / AUC(0-inf) / Cmax: mean (SD); for AUC(0-inf): AUC0-∞; for Tmax: median (minimum, maximum)
# Outline: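 Open-label, fixed-sequence study in healthy CYP2D6 non-poor metabolizers. Oral test compound 84 mg, fasted: single dose Day 1, BID Days 2–8, then BID with a strong CYP3A/P-gp inhibitor 400 mg QD Days 9–15. Plasma sampled to 36 h Day 1, 12 h Day 8, 72 h Day 15, plus pre-dose samples. LC-MS/MS, LLOQ 0.2 ng/mL. Non-compartmental PK; ratios from log-transformed mixed-effects model with 90% CI.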
# [2] = Eliglustat alone, pharmacokinetics across all three studies; assay type: in vivo, human
# Outline: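 Test compound given orally to healthy adults as a single dose, then BID. Terminal half-life comes from single-dose plasma profiles by non-compartmental analysis. Plasma was protein-precipitated with acetonitrile containing a 13C internal standard, solid-phase extracted and measured by LC-MS/MS. Steady state was judged by graphical examination of pre-dose (trough) concentrations during repeated dosing.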
# [3] = tested on: glucosylceramide synthase; conditions: read-out: in vitro IC50; inhibitor of glucosylceramide synthase; cited from earlier work
# [4] = Rifampin drug interaction study: eliglustat pharmacokinetics in healthy adults; assay type: in vivo, human; conditions: for increase in eliglustat AUC: single infusion of rifampin 600 mg with single oral dose of eliglustat 127 mg; for Ratio (%) of geometric least squares mean, AUC0-t / AUC: 0 to 12 h; for Tmax: median (minimum, maximum); for AUC: AUC0-τ
# [5] = 84 mg, eliglustat 84 mg BID, Days 2 to 8, CYP2D6 EMs only (N = 31)
# [6] = 84 mg, eliglustat 84 mg BID, Days 2 to 8, all (N = 33)
# [7] = 84 mg, eliglustat 84 mg single dose, Day 1, all (N = 36)
# [8] = eliglustat 84 mg BID + ketoconazole 400 mg QD, Days 9 to 15, CYP2D6 EMs only (N = 31)
# [9] = eliglustat 84 mg BID + ketoconazole 400 mg QD, Days 9 to 15, all (N = 33)
# [10] = CYP2D6 PMs, eliglustat 84 mg BID with oral rifampin 600 mg QD
# [11] = CYP2D6 PMs, multiple dose Day 6, test 600 mg rifampin oral QD + 84 mg eliglustat oral BID (N = 6) vs reference 84 mg eliglustat oral BID alone (N = 6)
# [12] = CYP2D6 non-PMs, eliglustat 127 mg BID with oral rifampin 600 mg QD
# [13] = CYP2D6 non-PMs, multiple dose Day 6, test 600 mg rifampin oral QD + 127 mg eliglustat oral BID (N = 18) vs reference 127 mg eliglustat oral BID alone (N = 19)
# [14] = human, plasma, oral, 84 mg, CYP2D6 PMs, eliglustat 84 mg BID, monotherapy period Days 2 to 6, mean (SD)
# [15] = human, plasma, oral, 127 mg, CYP2D6 non-PMs (N = 19), eliglustat 127 mg BID, monotherapy period Days 2 to 6, mean (SD)
# [16] = human, plasma, oral, 127 mg, IMs/EMs only (N = 14), eliglustat 127 mg BID, monotherapy period Days 2 to 6, mean (SD)
# [17] = human, plasma, po, CYP2D6 PMs, eliglustat 84 mg BID + rifampin 600 mg oral QD, concomitant period Days 2 to 6, mean (SD)
# [18] = human, plasma, po, CYP2D6 non-PMs (N = 18), eliglustat 127 mg BID + rifampin 600 mg oral QD, concomitant period Days 2 to 6, mean (SD)
# [19] = human, plasma, po, IMs/EMs only (N = 13), eliglustat 127 mg BID + rifampin 600 mg oral QD, concomitant period Days 2 to 6, mean (SD)
structure (smiles),measurement,setting,value
CCCCCCCC(=O)N[C@H](CN1CCCC1)[C@H](O)c1ccc2c(c1)OCCO2 [eliglustat],AUC,[1]; [5],119 ng·h/mL
same,AUC,[1]; [6],113 ng·h/mL
same,AUC(0-inf),"[1]; 84 mg, eliglustat 84 mg single dose, Day 1, CYP2D6 EMs only (N = 32)",77.2 ng·h/mL
same,AUC(0-inf),"[1]; 84 mg, eliglustat 84 mg single dose, Day 1, all (N = 34)",73.2 ng·h/mL
same,Cmax,[1]; [5],19.5 ng/mL
same,Cmax,[1]; [6],18.6 ng/mL
same,Cmax,"[1]; 84 mg, eliglustat 84 mg single dose, Day 1, CYP2D6 EMs only (N = 34)",10.3 ng/mL
same,Cmax,[1]; [7],9.87 ng/mL
same,Tmax,[1]; [6],2 h
same,Tmax,[1]; [7],1.6 h
same,AUC,[1]; [8],501 ng·h/mL
same,AUC,[1]; [9],474 ng·h/mL
same,Cmax,[1]; [8],71 ng/mL
same,Cmax,[1]; [9],67.2 ng/mL
same,Tmax,[1]; [9],2.3 h
same,half-life,"[2]; human, plasma, oral",4.2 to 5.11 h
same,time to steady-state,"[2]; repeated doses of eliglustat, graphical examination of Ctrough values",approximately 4 days
same,IC50,[3],24 nM
same,increase in eliglustat AUC,[4]; CYP2D6 EMs,24%
same,reduction of eliglustat AUC0-τ compared with eliglustat alone,[4]; [10],> 95%
same,reduction of eliglustat Cmax compared with eliglustat alone,[4]; [10],> 95%
same,"Ratio (%) of geometric least squares mean, Cmax",[4]; [11],0.05%
same,"Ratio (%) of geometric least squares mean, AUC0-t",[4]; [11],0.04%
same,effect on mean eliglustat exposure,"[4]; CYP2D6 PMs, single 30-min infusion of rifampin 600 mg with single oral dose of eliglustat 84 mg",no effect
same,"Ratio (%) of geometric least squares mean, AUC0-∞","[4]; CYP2D6 PMs, single dose Day 1, test 600 mg rifampin IV + 84 mg eliglustat oral (N = 6) vs reference 84 mg eliglustat oral (N = 5)",0.95%
same,"Ratio (%) of geometric least squares mean, Cmax","[4]; CYP2D6 PMs, single dose Day 1, test 600 mg rifampin IV + 84 mg eliglustat oral (N = 6) vs reference 84 mg eliglustat oral (N = 6)",0.97%
same,reduction of eliglustat AUC0-τ (exposure) compared with eliglustat alone,[4]; [12],> 85%
same,reduction of eliglustat Cmax compared with eliglustat alone,[4]; [12],> 85%
same,"Ratio (%) of geometric least squares mean, Cmax",[4]; [13],0.16%
same,"Ratio (%) of geometric least squares mean, AUC0-t",[4]; [13],0.15%
same,"Ratio (%) of geometric least squares mean, AUC0-∞","[4]; CYP2D6 non-PMs, single dose Day 1, test 600 mg rifampin IV + 127 mg eliglustat oral (N = 17) vs reference 127 mg eliglustat oral alone (N = 19)",1.19%
same,"Ratio (%) of geometric least squares mean, Cmax","[4]; CYP2D6 non-PMs, single dose Day 1, test 600 mg rifampin IV + 127 mg eliglustat oral (N = 19) vs reference 127 mg eliglustat oral alone (N = 19)",1.19%
same,increase in eliglustat AUC,[4]; URMs,11%
same,Cmax,"[4]; human, plasma, iv, CYP2D6 non-PMs (N = 19), eliglustat 127 mg single dose + rifampin 600 mg IV single dose, concomitant period Day 1, mean (SD)",17.9 ng/mL
same,half-life,"[4]; human, plasma, iv, t1/2z, CYP2D6 PMs, eliglustat 84 mg single dose + rifampin 600 mg IV single dose, concomitant period Day 1, mean (SD)",6.9 h
same,Tmax,"[4]; human, plasma, iv, CYP2D6 PMs, eliglustat 84 mg single dose + rifampin 600 mg IV single dose, concomitant period Day 1",4 h
same,Tmax,"[4]; human, plasma, iv, CYP2D6 non-PMs (N = 19), eliglustat 127 mg single dose + rifampin 600 mg IV single dose, concomitant period Day 1",3 h
same,AUC,[4]; [14],922 ng·h/mL
same,Cmax,[4]; [14],113 ng/mL
same,Tmax,"[4]; human, plasma, oral, 84 mg, CYP2D6 PMs, eliglustat 84 mg BID, monotherapy period Days 2 to 6",3 h
same,AUC,[4]; [15],295 ng·h/mL
same,AUC,[4]; [16],378 ng·h/mL
same,Cmax,[4]; [15],42.8 ng/mL
same,Cmax,[4]; [16],54.7 ng/mL
same,Tmax,"[4]; human, plasma, oral, 127 mg, CYP2D6 non-PMs (N = 19), eliglustat 127 mg BID, monotherapy period Days 2 to 6",2 h
same,AUC,[4]; [17],38 ng·h/mL
same,AUC,[4]; [18],29.3 ng·h/mL
same,AUC,[4]; [19],31 ng·h/mL
same,Cmax,[4]; [17],5.7 ng/mL
same,Cmax,[4]; [18],4.67 ng/mL
same,Cmax,[4]; [19],4.89 ng/mL
same,Tmax,"[4]; human, plasma, po, CYP2D6 PMs, eliglustat 84 mg BID + rifampin 600 mg oral QD, concomitant period Days 2 to 6",2.5 h
same,Tmax,"[4]; human, plasma, po, CYP2D6 non-PMs (N = 18), eliglustat 127 mg BID + rifampin 600 mg oral QD, concomitant period Days 2 to 6",1.5 h
same,changes in eliglustat exposure,"[4]; in the presence of a single IV infusion of rifampin, called negligible",< 19%
same,effect of a single intravenous dose of rifampin on eliglustat,"[4]; single IV rifampin dose, overall statement",no effect

# Source: publication PMC6976987 (Molecular Genetics and Metabolism Reports, 2020)
